Measured values taken from ChEMBL document CHEMBL1208790, “Exploration of a new series of CCR5 antagonists: multi-dimensional optimization of a sub-series containing N-substituted pyrazoles” (Bioorg Med Chem Lett, 2010).

test: Lipophilicity, log D of the compound at pH 7 by shake flask method; assay type: physicochemical; conditions: buffer
Summary of the method: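 High-throughput shake-flask log D determination at pH 7.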

Row | Compound | logD
1 | Cc1ncnc(C)c1C(=O)N1C[C@H]2CN(CC[C@H](NC(=O)C3CCCC3)c3ccccc3)C[C@H]2C1 | 1.37
2 | Cc1ccnc(C)c1C(=O)N1C[C@H]2CN(CC[C@H](NC(=O)C3CCCC3)c3ccccc3)C[C@H]2C1 | 1.9
3 | Cc1cc(C#N)nc(C)c1C(=O)N1C[C@H]2CN(CC[C@H](NC(=O)C3CCCC3)c3ccccc3)C[C@H]2C1 | 1.89
4 | Cc1nn(-c2ccccc2)c(C)c1C(=O)N1C[C@H]2CN(CC[C@H](NC(=O)C3CCCC3)c3ccccc3)C[C@H]2C1 | 2.92
